Columns and labels:
Canis familiaris [1] = test: Total time in minutes elapsed from the initiation of the change until return to the pretest value of blood pressure in coronary sinus of anesthetized dog at intravenous dosage of 0.01 mg/kg; format: functional, Canis lupus familiaris
Canis familiaris [2] = test: Total time in minutes elapsed from the initiation of the change until return to the pretest value of heart rate in coronary sinus of anesthetized dog at intravenous dosage of 0.01 mg/kg; format: functional, Canis lupus familiaris
Canis familiaris [3] = test: Total time in minutes elapsed from the initiation of the change until return to the pretest value of oxygen partial pressure in coronary sinus of anesthetized dog at intravenous dosage of 0.01 mg/kg; format: functional, Canis lupus familiaris
Canis familiaris [4] = test: Tested for percent increase in coronary sinus partial pressure of oxygen (PO2) in open chest anesthetized dog at intravenous dosage of 0.01 mg/kg; format: functional, Canis lupus familiaris
[5] = Lethal dose in mice after intraperitoneal administration; format: toxicity, organism-based; details: mouse, in vivo, ip
Outline: (§1)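 Male and female mice, three per dose group, were given the compound by the stated route in increments of 0.5 log doses. The LD50 was estimated as an approximate value.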

[6] = Lethal dose in mice after peroral administration; format: toxicity, organism-based; details: mouse, in vivo, po; outline: as §1
Canis familiaris [7] = test: Tested for the percent increase in aortic blood pressure (BP) in open chest anesthetized dog at intravenous dosage of 0.01 mg/kg; format: functional, Canis lupus familiaris, Artery
Outline: (§2)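 Open-chest anesthetized dogs, compound given iv at the stated dose. Aortic blood pressure is reported as the change from the control (pre-dose) value. Other set-up follows the group's earlier cardiovascular protocol.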

Canis familiaris [8] = test: Total time in minutes elapsed from the initiation of the change until return to the pretest value of blood pressure in coronary sinus of anesthetized dog at intravenous dosage of 10 mg/kg; format: functional, Canis lupus familiaris
Canis familiaris [9] = test: Total time in minutes elapsed from the initiation of the change until return to the pretest value of heart rate in coronary sinus of anesthetized dog at intravenous dosage of 10 mg/kg; format: functional, Canis lupus familiaris
Canis familiaris [10] = test: Total time in minutes elapsed from the initiation of the change until return to the pretest value of oxygen partial pressure in coronary sinus of anesthetized dog at intravenous dosage of 10 mg/kg; format: functional, Canis lupus familiaris
Outline: (§3)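 Open-chest anesthetized dogs given compound by intravenous injection. Coronary sinus PO2 was monitored, and duration was the total time in minutes from the onset of the change until return to the pretest value.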

Canis familiaris [11] = test: Tested for the percent increase in aortic blood pressure (BP) in open chest anesthetized dog at intravenous dosage of 10.00 mg/kg; format: functional, Canis lupus familiaris, Artery; outline: as §2
Canis familiaris [12] = test: Tested for percent increase in coronary sinus partial pressure of oxygen (PO2) in open chest anesthetized dog at intravenous dosage of 10.00 mg/kg; format: functional, Canis lupus familiaris
Canis familiaris [13] = test: Total time in minutes elapsed from the initiation of the change until return to the pretest value of blood pressure in coronary sinus of anesthetized dog at intravenous dosage of 1 mg/kg; format: functional, Canis lupus familiaris
Canis familiaris [14] = test: Total time in minutes elapsed from the initiation of the change until return to the pretest value of heart rate in coronary sinus of anesthetized dog at intravenous dosage of 1 mg/kg; format: functional, Canis lupus familiaris
Canis familiaris [15] = test: Total time in minutes elapsed from the initiation of the change until return to the pretest value of oxygen partial pressure in coronary sinus of anesthetized dog at intravenous dosage of 1 mg/kg; format: functional, Canis lupus familiaris; outline: as §3
Canis familiaris [16] = test: Tested for percent increase in coronary sinus partial pressure of oxygen (PO2) in open chest anesthetized dog at intravenous dosage of 1.00 mg/kg; format: functional, Canis lupus familiaris
Canis familiaris [17] = test: Tested for the percent increase in aortic blood pressure (BP) in open chest anesthetized dog at intravenous dosage of 1.00 mg/kg; format: functional, Canis lupus familiaris, Artery; outline: as §2
Canis familiaris [18] = test: Total time in minutes elapsed from the initiation of the change until return to the pretest value of blood pressure in coronary sinus of anesthetized dog at intravenous dosage of 0.1 mg/kg; format: functional, Canis lupus familiaris
Canis familiaris [19] = test: Total time in minutes elapsed from the initiation of the change until return to the pretest value of heart rate in coronary sinus of anesthetized dog at intravenous dosage of 0.1 mg/kg; format: functional, Canis lupus familiaris
Canis familiaris [20] = test: Total time in minutes elapsed from the initiation of the change until return to the pretest value of oxygen partial pressure in coronary sinus of anesthetized dog at intravenous dosage of 0.1 mg/kg; format: functional, Canis lupus familiaris
Canis familiaris [21] = test: Tested for percent increase in coronary sinus partial pressure of oxygen (PO2) in open chest anesthetized dog at intravenous dosage of 0.10 mg/kg; format: functional, Canis lupus familiaris; details: dose 0.1 mg/kg
Canis familiaris [22] = test: Tested for the percent increase in aortic blood pressure (BP) in open chest anesthetized dog at intravenous dosage of 0.10 mg/kg; format: functional, Canis lupus familiaris, Artery; details: dose 0.1 mg/kg; outline: as §2
Canis familiaris [23] = test: tested for the percent increase in heart rate (HR) in open chest anesthetized dog at intravenous dosage of 0.10 mg/kg; format: functional, Canis lupus familiaris; details: dose 0.1 mg/kg

CC(C)NC(=O)[C@H]1OC(n2cnc3c(N)ncnc32)[C@H](O)[C@@H]1O (stereo partly specified)
Duration (Canis familiaris [1]): 70 min | Duration (Canis familiaris [2]): 240 min | Duration (Canis familiaris [3]): 240 min | PO2 (Canis familiaris [4]): 43% | LD50 [5]: 5 mg/kg | LD50 [6]: 5 mg/kg

CC(=O)OC1[C@@H](C(=O)NC2CC2)O[C@@H](n2cnc3c(N)ncnc32)[C@H]1OC(C)=O (stereo partly specified)
Duration (Canis familiaris [1]): 270 min | Duration (Canis familiaris [2]): 270 min | Duration (Canis familiaris [3]): 270 min | PO2 (Canis familiaris [4]): 67% | BP (Canis familiaris [7]): 31% | LD50 [5]: 5 mg/kg | LD50 [6]: 20 mg/kg

CCNC(=O)[C@H]1O[C@@H](n2cnc3c(N)ncnc32)[C@H]2OC(C)(C)OC12 (stereo partly specified)
Duration (Canis familiaris [8]): 0 min | Duration (Canis familiaris [9]): 16 min | Duration (Canis familiaris [10]): 30 min | BP (Canis familiaris [11]): 0% | PO2 (Canis familiaris [12]): 27%

Cc1cccc(OCC(O)CNC(=O)[C@H]2OC(n3cnc4c(N)ncnc43)[C@H](O)[C@@H]2O)c1 (stereo partly specified)
Duration (Canis familiaris [13]): 30 min | Duration (Canis familiaris [14]): 1 min | Duration (Canis familiaris [15]): 7 min | PO2 (Canis familiaris [16]): 42% | BP (Canis familiaris [17]): 3% | LD50 [5]: > 300 mg/kg | LD50 [6]: > 300 mg/kg

Nc1ncnc2c1ncn2[C@@H]1O[C@H](C(=O)NC2CCCC2)[C@@H](O)[C@H]1O
Duration (Canis familiaris [18]): 120 min | Duration (Canis familiaris [19]): 120 min | Duration (Canis familiaris [20]): 120 min | PO2 (Canis familiaris [21]): 83% | BP (Canis familiaris [22]): 12% | HR (Canis familiaris [23]): 25% | LD50 [5]: 200 mg/kg | LD50 [6]: 200 mg/kg

CCNC(=O)[C@H]1O[C@@H](n2cnc3c(N)ncnc32)[C@@H](OC(C)=O)C1OC(C)=O (stereo partly specified)
Duration (Canis familiaris [1]): 70 min | Duration (Canis familiaris [2]): 120 min | Duration (Canis familiaris [3]): 120 min | PO2 (Canis familiaris [4]): 52% | BP (Canis familiaris [7]): 12% | LD50 [5]: 2 mg/kg | LD50 [6]: 2 mg/kg

C=C(C)CNC(=O)[C@H]1OC(n2cnc3c(N)ncnc32)[C@H](O)[C@@H]1O (stereo partly specified)
Duration (Canis familiaris [18]): 15 min | Duration (Canis familiaris [19]): 60 min | Duration (Canis familiaris [20]): 60 min | PO2 (Canis familiaris [21]): 38% | BP (Canis familiaris [22]): 1% | HR (Canis familiaris [23]): 19% | LD50 [5]: 500 mg/kg | LD50 [6]: > 1000 mg/kg

Nc1ncnc2c1ncn2C1O[C@H](C(=O)Nc2ccc(F)cc2)[C@@H](O)[C@H]1O (stereo partly specified)
Duration (Canis familiaris [8]): 0 min | Duration (Canis familiaris [9]): 0 min | Duration (Canis familiaris [10]): 20 min | BP (Canis familiaris [11]): 0% | PO2 (Canis familiaris [12]): 30% | LD50 [5]: 500 mg/kg | LD50 [6]: > 1000 mg/kg

CCC(CC)NC(=O)[C@H]1OC(n2cnc3c(N)ncnc32)[C@H](O)[C@@H]1O (stereo partly specified)
Duration (Canis familiaris [18]): 110 min | Duration (Canis familiaris [19]): 110 min | Duration (Canis familiaris [20]): 110 min | PO2 (Canis familiaris [21]): 28% | BP (Canis familiaris [22]): 9% | HR (Canis familiaris [23]): 11% | LD50 [5]: 50 mg/kg | LD50 [6]: > 300 mg/kg

Nc1ncnc2c1ncn2C1O[C@H](C(=O)Nc2ccccc2)[C@@H](O)[C@H]1O (stereo partly specified)
Duration (Canis familiaris [13]): 0 min | Duration (Canis familiaris [14]): 7 min | Duration (Canis familiaris [15]): 120 min | PO2 (Canis familiaris [16]): 127% | BP (Canis familiaris [17]): 0% | LD50 [5]: > 1000 mg/kg | LD50 [6]: > 1000 mg/kg

CCC(=O)c1ccccc1NC(=O)[C@H]1OC(n2cnc3c(N)ncnc32)[C@H](O)[C@@H]1O (stereo partly specified)
Duration (Canis familiaris [8]): 40 min | Duration (Canis familiaris [9]): 40 min | Duration (Canis familiaris [10]): 16 min | BP (Canis familiaris [11]): 5% | PO2 (Canis familiaris [12]): 39% | LD50 [5]: > 1000 mg/kg | LD50 [6]: > 1000 mg/kg

Nc1ncnc2c1ncn2C1O[C@H](C(=O)N2CCOCC2)[C@@H](O)[C@H]1O (stereo partly specified)
Duration (Canis familiaris [8]): 0 min | Duration (Canis familiaris [9]): 0 min | Duration (Canis familiaris [10]): 0 min | BP (Canis familiaris [11]): 0% | PO2 (Canis familiaris [12]): 0% | LD50 [5]: > 300 mg/kg | LD50 [6]: > 300 mg/kg

CCCCCCNC(=O)[C@H]1OC(n2cnc3c(N)ncnc32)[C@H](O)[C@@H]1O (stereo partly specified)
Duration (Canis familiaris [13]): 0 min | Duration (Canis familiaris [14]): 6 min | Duration (Canis familiaris [15]): 40 min | PO2 (Canis familiaris [16]): 100% | BP (Canis familiaris [17]): 0% | LD50 [5]: 200 mg/kg | LD50 [6]: 500 mg/kg

— ChEMBL document CHEMBL1121608, “Modification of the 5' position of purine nucleosides. 2. Synthesis and some cardiovascular properties of adenosine-5'-(N-substituted)carboxamides” (J Med Chem, 1980)
